Experimental data taken from ChEMBL document CHEMBL1154352, “Toll-like receptor 7 selective synthetic oligoribonucleotide agonists: synthesis and structure-activity relationship studies” (J Med Chem, 2009).
Activity calls are given as the source filed them. No cut-off for these calls is given here.

Key:
[1] = Metabolic stability in human serum assessed as full length product remaining after 10 mins by HPLC; assay type: ADME, cell-free; conditions: read-out: Stability
Procedure, shortened: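 About 0.5 A260 units compound in 1% human serum in PBS, 37 °C; aliquot taken at 10 min, analysed by anion-exchange HPLC for percent intact full-length product.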

[2] = species: Homo sapiens; test: Ratio of human TLR7 activity to human TLR8 activity
Procedure, shortened: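 TLR7/TLR8 ratio computed from fold NF-κB (SEAP reporter) activation in HEK293 cells stably expressing human TLR7 versus TLR8, compounds at 50 μg/mL, 18 h exposure; representative of three independent experiments.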

[3] = biological target: T1, Toll-like receptor 9 (Mus musculus) (UniProt Q9EQU3); test: Activation of mouse TLR9 expressed in HEK293 assessed as induction of NF-kappaB activity reporter gene assay; assay type: cell-based
T1 sequence (whole entry): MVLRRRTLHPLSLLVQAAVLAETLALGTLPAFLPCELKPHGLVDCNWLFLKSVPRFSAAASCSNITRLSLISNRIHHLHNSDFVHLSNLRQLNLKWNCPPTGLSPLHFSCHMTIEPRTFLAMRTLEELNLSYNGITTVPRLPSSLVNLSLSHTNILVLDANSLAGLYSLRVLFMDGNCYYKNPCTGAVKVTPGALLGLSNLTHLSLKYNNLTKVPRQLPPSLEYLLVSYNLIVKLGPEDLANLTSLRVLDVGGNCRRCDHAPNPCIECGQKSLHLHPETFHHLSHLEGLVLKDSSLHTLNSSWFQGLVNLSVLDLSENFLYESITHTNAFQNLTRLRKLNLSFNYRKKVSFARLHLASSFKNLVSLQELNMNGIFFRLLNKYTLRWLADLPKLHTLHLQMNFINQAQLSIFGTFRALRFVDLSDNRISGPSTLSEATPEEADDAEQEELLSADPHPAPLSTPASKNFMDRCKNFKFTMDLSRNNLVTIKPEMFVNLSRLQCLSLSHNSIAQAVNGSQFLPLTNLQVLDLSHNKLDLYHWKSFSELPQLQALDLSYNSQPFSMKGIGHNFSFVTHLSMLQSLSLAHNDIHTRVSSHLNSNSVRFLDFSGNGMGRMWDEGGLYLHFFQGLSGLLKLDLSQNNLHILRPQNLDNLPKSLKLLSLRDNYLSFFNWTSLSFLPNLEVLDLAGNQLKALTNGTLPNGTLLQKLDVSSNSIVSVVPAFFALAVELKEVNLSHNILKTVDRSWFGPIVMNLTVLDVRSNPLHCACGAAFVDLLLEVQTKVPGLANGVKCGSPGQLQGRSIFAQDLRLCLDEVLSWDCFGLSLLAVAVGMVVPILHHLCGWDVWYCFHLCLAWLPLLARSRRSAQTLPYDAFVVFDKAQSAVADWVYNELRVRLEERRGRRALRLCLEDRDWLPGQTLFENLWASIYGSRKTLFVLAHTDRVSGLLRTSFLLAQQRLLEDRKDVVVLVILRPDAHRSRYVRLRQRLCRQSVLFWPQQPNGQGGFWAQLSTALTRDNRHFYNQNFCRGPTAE

[4] = test system: Splenocyte; test: Immunomodulatory activity in C57BL/6 mouse splenocytes bearing TLR7 receptor assessed as IL6 release at 100 ug/ml after 24 hrs by ELISA; assay type: functional, cell-based
Procedure, shortened: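 C57BL/6 splenocytes in RPMI 1640 with 10% FBS, penicillin/streptomycin, 2 mM L-glutamine, plated at 5 × 10^6 cells/mL; compounds in PBS added, 37 °C for 24 h. Supernatant IL-12 and IL-6 by ELISA; representative of three independent experiments.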

Row | Structure (SMILES) | remaining at 10 min [1] [%] | Ratio [2] | Activity [3] | Activity [4]
1 | Nc1ccn([C@@H]2O[C@H](COP(=O)(S)O[C@H]3[C@@H](O)[C@H](n4ccc(N)nc4=O)O[C@@H]3COP(=O)(S)O[C@H]3[C@@H](O)[C@H](n4cnc5c(N)ncnc54)O[C@@H]3COP(=O)(S)O[C@H]3[C@@H](O)[C@H](n4ccc5c(=O)[nH]c(N)nc54)O[C@@H]3COP(=O)(S)O[C@H]3[C@@H](O)[C@H](n4ccc(=O)[nH]c4=O)O[C@@H]3COP(=O)(S)O[C@H]3[C@@H](O)[C@H](n4ccc(=O)[nH]c4=O)O[C@@H]3COP(=O)(S)O[C@H]3[C@@H](O)[C@H](n4ccc(N)nc4=O)O[C@@H]3COP(=O)(S)O[C@H]3[C@@H](O)[C@H](n4cnc5c(N)ncnc54)O[C@@H]3CO)[C@@H](OP(=O)(S)OC[C@H]3O[C@@H](n4ccc(=O)[nH]c4=O)[C@H](O)[C@@H]3OP(=O)(S)OC[C@H]3O[C@@H](n4ccc5c(=O)[nH]c(N)nc54)[C@H](O)[C@@H]3OP(=O)(S)OC[C@H]3O[C@@H](n4ccc(=O)[nH]c4=O)[C@H](O)[C@@H]3OP(=O)(S)OCC(O)COP(=O)(S)O[C@H]3[C@@H](O)[C@H](n4ccc(=O)[nH]c4=O)O[C@@H]3COP(=O)(S)O[C@H]3[C@@H](O)[C@H](n4ccc5c(=O)[nH]c(N)nc54)O[C@@H]3COP(=O)(S)O[C@H]3[C@@H](O)[C@H](n4ccc(=O)[nH]c4=O)O[C@@H]3COP(=O)(S)O[C@H]3[C@@H](O)[C@H](n4ccc(N)nc4=O)O[C@@H]3COP(=O)(S)O[C@H]3[C@@H](O)[C@H](n4ccc(N)nc4=O)O[C@@H]3COP(=O)(S)O[C@H]3[C@@H](O)[C@H](n4cnc5c(N)ncnc54)O[C@@H]3COP(=O)(S)O[C@H]3[C@@H](O)[C@H](n4ccc5c(=O)[nH]c(N)nc54)O[C@@H]3COP(=O)(S)O[C@H]3[C@@H](O)[C@H](n4ccc(=O)[nH]c4=O)O[C@@H]3COP(=O)(S)O[C@H]3[C@@H](O)[C@H](n4ccc(=O)[nH]c4=O)O[C@@H]3COP(=O)(S)O[C@H]3[C@@H](O)[C@H](n4ccc(N)nc4=O)O[C@@H]3COP(=O)(S)O[C@H]3[C@@H](O)[C@H](n4cnc5c(N)ncnc54)O[C@@H]3CO)[C@H]2O)c(=O)n1 (some centres not stated) | 63 | 8.7 | inactive | Active
2 | Nc1ccn([C@@H]2O[C@H](COP(=O)(S)O[C@H]3[C@@H](O)[C@H](n4cnc5c(N)ncnc54)O[C@@H]3COP(=O)(S)O[C@H]3[C@@H](O)[C@H](n4ccc5c(=O)[nH]c(N)nc54)O[C@@H]3COP(=O)(S)O[C@H]3[C@@H](O)[C@H](n4ccc(=O)[nH]c4=O)O[C@@H]3CO)[C@@H](OP(=O)(S)OC[C@H]3O[C@@H](n4ccc5c(=O)[nH]c(N)nc54)[C@H](O)[C@@H]3OP(=O)(S)OC[C@H]3O[C@@H](n4cnc5c(N)ncnc54)[C@H](O)[C@@H]3OC[C@H]3O[C@@H](n4ccc(=O)[nH]c4=O)[C@H](O)[C@@H]3OP(=O)(S)ON[C@H]3O[C@@H](n4ccc5c(=O)[nH]c(N)nc54)[C@H](O)[C@@H]3OP(=O)(S)OC[C@H]3O[C@@H](n4cnc5c(N)ncnc54)[C@H](O)[C@@H]3OP(=O)(S)OC[C@H]3O[C@@H](n4ccc(=O)[nH]c4=O)[C@H](O)[C@@H]3OP(=O)(S)OC[C@H]3O[C@@H](n4ccc(=O)[nH]c4=O)[C@H](O)[C@@H]3OP(=O)(S)OCC(O)COP(=O)(S)O[C@H]3[C@@H](O)[C@H](n4ccc(=O)[nH]c4=O)O[C@@H]3COP(=O)(S)O[C@H]3[C@@H](O)[C@H](n4ccc(=O)[nH]c4=O)O[C@@H]3COP(=O)(S)O[C@H]3[C@@H](O)[C@H](n4cnc5c(N)ncnc54)O[C@@H]3COP(=O)(S)O[C@H]3[C@@H](O)[C@H](n4ccc5c(=O)[nH]c(N)nc54)O[C@@H]3NOP(=O)(S)O[C@H]3[C@@H](O)[C@H](n4ccc(=O)[nH]c4=O)O[C@@H]3CO[C@H]3[C@@H](O)[C@H](n4cnc5c(N)ncnc54)O[C@@H]3COP(=O)(S)O[C@H]3[C@@H](O)[C@H](n4ccc5c(=O)[nH]c(N)nc54)O[C@@H]3COP(=O)(S)O[C@H]3[C@@H](O)[C@H](n4ccc(N)nc4=O)O[C@@H]3COP(=O)(S)O[C@H]3[C@@H](O)[C@H](n4cnc5c(N)ncnc54)O[C@@H]3COP(=O)(S)O[C@H]3[C@@H](O)[C@H](n4ccc5c(=O)[nH]c(N)nc54)O[C@@H]3COP(=O)(S)O[C@H]3[C@@H](O)[C@H](n4ccc(=O)[nH]c4=O)O[C@@H]3CO)[C@H]2O)c(=O)n1 (some centres not stated) | 86 | 4 | inactive | Active
3 | Nc1ccn([C@@H]2O[C@H](COP(=O)(S)O[C@H]3[C@@H](O)[C@H](n4cnc5c(N)ncnc54)O[C@@H]3COP(=O)(S)O[C@H]3[C@@H](O)[C@H](n4ccc5c(=O)[nH]c(N)nc54)O[C@@H]3COP(=O)(S)O[C@H]3[C@@H](O)[C@H](n4ccc(=O)[nH]c4=O)O[C@@H]3COP(=O)(S)O[C@H]3[C@@H](O)[C@H](n4ccc(=O)[nH]c4=O)O[C@@H]3COP(=O)(S)O[C@H]3[C@@H](O)[C@H](n4cnc5c(N)ncnc54)O[C@@H]3COP(=O)(S)O[C@H]3[C@@H](O)[C@H](n4cnc5c(N)ncnc54)O[C@@H]3CO)[C@@H](OP(=O)(S)OC[C@H]3O[C@@H](n4ccc5c(=O)[nH]c(N)nc54)[C@H](O)[C@@H]3OP(=O)(S)OC[C@H]3O[C@@H](n4ccc(N)nc4=O)[C@H](O)[C@@H]3OP(=O)(S)OC[C@H]3O[C@@H](n4ccc(=O)[nH]c4=O)[C@H](O)[C@@H]3OP(=O)(S)OC[C@H]3O[C@@H](n4ccc5c(=O)[nH]c(N)nc54)[C@H](O)[C@@H]3OP(=O)(S)OCC(O)COP(=O)(S)O[C@H]3[C@@H](O)[C@H](n4ccc5c(=O)[nH]c(N)nc54)O[C@@H]3COP(=O)(S)O[C@H]3[C@@H](O)[C@H](n4ccc(=O)[nH]c4=O)O[C@@H]3COP(=O)(S)O[C@H]3[C@@H](O)[C@H](n4ccc(N)nc4=O)O[C@@H]3COP(=O)(S)O[C@H]3[C@@H](O)[C@H](n4ccc5c(=O)[nH]c(N)nc54)O[C@@H]3COP(=O)(S)O[C@H]3[C@@H](O)[C@H](n4ccc(N)nc4=O)O[C@@H]3COP(=O)(S)O[C@H]3[C@@H](O)[C@H](n4cnc5c(N)ncnc54)O[C@@H]3COP(=O)(S)O[C@H]3[C@@H](O)[C@H](n4ccc5c(=O)[nH]c(N)nc54)O[C@@H]3COP(=O)(S)O[C@H]3[C@@H](O)[C@H](n4ccc(=O)[nH]c4=O)O[C@@H]3COP(=O)(S)O[C@H]3[C@@H](O)[C@H](n4ccc(=O)[nH]c4=O)O[C@@H]3COP(=O)(S)O[C@H]3[C@@H](O)[C@H](n4cnc5c(N)ncnc54)O[C@@H]3COP(=O)(S)O[C@H]3[C@@H](O)[C@H](n4cnc5c(N)ncnc54)O[C@@H]3CO)[C@H]2O)c(=O)n1 (some centres not stated) | 82 | 114 | inactive | Active
